# Screening results deposited in PubChem BioAssay by several laboratories.
# In the library only some 4.7% were active in any assay of this set; here they are far more common.
# aSyn 5UTR inh: MLPCN primary screen, SNCA 5' untranslated region; alpha-synuclein 5'UTR reporter, inhibitor activity; inhibition, % (tested at 7.5 µM); 300,000 compounds, 0.82% hits; AID 1813; in the data active = inhibition above about 60%;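 note: H4 neuroglioblastoma cells stably carrying SNCA 5'UTR luciferase fusion; 0% = DMSO wells and 100% = positive control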
# VIM-2 inh: blocks Pseudomonas aeruginosa VIM-2 metallo-beta-lactamase. purified VIM-2, nitrocefin hydrolysis, epi-absorbance fluorescence. inhibition, % at 5.6 µM. 290,000 compounds, 0.89% hits;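 active = inhibition above the mean of all tested compounds plus 3 SD, cutoff set per screening run, cut at about 7.5% in these data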;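 note: red hydrolysis product quenches plate fluorescence so inhibitors raise well fluorescence; 0% = enzyme with DMSO and 100% = DMSO without enzyme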
# Mdm2 MdmX PPI: disrupts the human Mdm2-MdmX interaction; O15151+Q00987; SaOS-2 split-luciferase Mdm2/MdmX complementation, luminescence; inhibition, % at 8 µM; 330,000 compounds, 3% hits; AID 485346;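 active = inhibition of at least 50% at 8 µM in the primary screen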
# Jurkat NFkB inh: lowers PMA/ionomycin-induced NF-kB signal in Jurkat cells; AID 435003; PMA/ionomycin-induced NF-kB luciferase reporter, luminescence; 330,000 compounds, 0.53% hits; inhibition, % at 4 µM; in the data active = inhibition above about 50%
# IMP-1 inhibitor: inhibitors of Pseudomonas aeruginosa IMP-1 metallo-beta-lactamase. purified IMP-1, nitrocefin hydrolysis, epi-absorbance fluorescence. inhibition, % at 5.6 µM. 290,000 compounds, 0.45% hits;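 active = inhibition above the mean plus 3 SD of all compounds in the same screening run, cut at about 4.5% in these data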;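 note: 0% = IMP-1 with DMSO and 100% = DMSO wells lacking enzyme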
#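 System – purified recombinant IMP-1 beta-lactamase · Input – IMP-1 dispensed at 0.2 nM · Timing – 15 min preincubation plus 25 min reaction at 25 °C · Signal – Epi-absorbance fluorescence, 480 nm excitation, 530 nm emission · Measure – percent IMP-1 inhibition derived from blank-referenced optical density · Controls – Enzyme-plus-DMSO low control, enzyme-free DMSO high control · Replication – singlicate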
# 697 NFkB inh: lowers PMA/ionomycin-induced NF-kB signal in 697 B cells | inhibition, % at 4 µM | AID 435022 | 697 B-cell NF-kB luciferase reporter, 16 h | 330,000 compounds, 0.33% hits; in the data active = inhibition above about 35%
# * hit, by the source's call; · = no result given.
SMILES,aSyn 5UTR inh,VIM-2 inh,Mdm2 MdmX PPI,Jurkat NFkB inh,IMP-1 inhibitor,697 NFkB inh
O=C(NCCCCc1ccccc1)Nc1ccc(F)cc1,-14,0,26,-17,-4,-2
COCC(=O)Nc1ncc(S(=O)(=O)c2ccc([N+](=O)[O-])cc2)s1,5,-1,11,3,-3,11
Cc1ccc(C(=O)N/C(=C\c2ccco2)C(=O)NCCCn2ccnc2)cc1C,4,3,-8,4,9.7*,7
O=C(c1nn2c(C(F)(F)F)cc(-c3cccs3)nc2c1Br)N1CCCc2ccccc21,82*,2,28,-5,-1,12
CC[C@@H](C)[C@H](CN[C@H](CNC)[C@@H](C)O)NCCc1ccc(OC)cc1,16,11*,24,9,0,14
COCCn1cnc2c(c1=O)c1nc3ccccc3nc1n2/N=C/c1cccc(OC)c1,9,-2,42,9,-4,23
N=c1c(C(=O)NCCN2CCOCC2)cc2c(=O)n3ccccc3nc2n1Cc1ccc(F)cc1,16,8.1*,23,-11,-4,9
CN(C)c1ccc(/C=N/N(CCC#N)C2=NS(=O)(=O)c3ccccc32)cc1,-2,9.1*,-2,-4,-2,0
COc1ccccc1N1CCN(C(=O)c2cc3c(=O)n(C)c4ccccc4c3n2C)CC1,4,8.8*,-28,-6,-2,-36
O=C(NN1C(=O)NC2(CCCCC2)C1=O)c1cccs1,·,·,-3,3,·,6
Cc1nc2c(ccc3nc(NC(=O)C4CC4)sc32)s1,-121,8.6*,14,-13,-2,-34
Cc1c(OCC(=O)NCC(O)c2ccccc2)ccc2c3c(c(=O)oc12)CCCC3 (stereo unspecified),12,9.3*,-19,9,-3,-2
O=C(NC1CCCCC1)C(c1ccc(O)c(O)c1)N(C(=O)Cn1nnc2ccccc21)c1cccc(O)c1 (stereo unspecified),5,1,-23,7,11*,5
COc1ccc(CNCCC(c2ccc(OC)cc2)c2ccccc2OC)cc1 (stereo unspecified),-24,1,20,0,-2,-18
COC(=O)c1c(C)oc2ccc(N(C(=O)c3ccncc3)S(=O)(=O)c3ccccc3)cc12,31,-3,35,16,-1,-32
O=c1c2ccccc2cnn1-c1nc2ccccc2[nH]1,98*,-2,·,·,-4,·
OC1(C#Cc2c(-c3ccsc3)oc3ccc(N4CCOCC4)cc23)CCCCC1,-8,·,24,-22,·,-21
COC(=O)c1ccc(NC(=S)Nc2ccc3ccccc3c2)cc1,-12,2,16,-19,5.2*,-25
O=C(NCC1CCCN(C(=O)CN2CCCCC2)C1)c1ccccc1Cl (stereo unspecified),-3,-3,-11,-9,-3,-6
Clc1ccccc1OCCn1cnc2ccccc21,-59,2,-37,-42,-2,-33
CC(C)(C)c1ccccc1OCC(=O)NCCC(=O)O,19,-1,23,2,0,9
CN(C)S(=O)(=O)c1ccc(NC(=O)C2CC(=O)N(Cc3ccccc3Cl)C2)cc1 (stereo unspecified),-6,·,32,1,·,9
Cc1ccc(C)c(Nc2nc3ccc(C)cc3n3cnnc23)c1,49,-2,-4,-14,-4,0
CSc1nc(SCC(=O)O)c2sc3nc(-c4ccccc4)c4c(c3c2n1)CCC4,-15,-1,·,·,64*,·
COc1cccc(N(CC(=O)NCCSCc2ccco2)S(=O)(=O)c2ccccc2)c1,14,1,11,-7,5.0*,-9
SMILES,aSyn 5UTR inh,VIM-2 inh,Mdm2 MdmX PPI,Jurkat NFkB inh,IMP-1 inhibitor,697 NFkB inh
CN(CC(=O)Nc1ccc(Cl)c(C(F)(F)F)c1)C(=O)C1CCCO1 (stereo unspecified),·,·,-8,21,·,5
COc1ccc(-c2cc(C(=O)N(C)Cc3cccc(OC)c3OC)c3ccccc3n2)cc1OC,15,-2,49,-9,-1,0
Cc1ccc(CC2C(=O)N(c3ncccn3)C(=O)C2C)cc1 (stereo unspecified),27,1,3,4,4.9*,1
CCC(COC(=O)Nc1ccccc1)NC(=O)OC(C)C (stereo unspecified),-25,0,16,-26,-3,19
Cc1ccc(NC(=S)N=Nc2c(O)n(C)c3ccc(S(=O)(=O)N4CCOCC4)cc23)cc1,75*,-2,·,·,-4,·
C=CCCC(=O)Nc1nc(C)c(-c2csc(Nc3cc(Cl)ccc3OC)n2)s1,-14,0,29,12,6.2*,12
O=c1c2c(nc3c(-c4cccc(Br)c4)c[nH]n13)CCCC2,69*,-4,32,-3,-3,-26
N/C(=N\OC(=O)c1ccccc1Cl)c1ccccn1,84*,0,6,-80,-2,-98
Cn1c(C(=O)NC2CC2)cc2c(=O)n(C)c3ccccc3c21,-4,17*,3,-11,0,2
COc1ccccc1NC(=O)COC(=O)c1ccc(N2CCCC2=O)cc1,·,·,18,6,·,14
Cc1cccc(NS(=O)(=O)c2ccc(-n3cccn3)cc2)c1C,-23,-1,27,-8,-2,-18
Cc1sc2ncnc(N/N=C/c3ccccc3O)c2c1C,106*,1,·,·,-2,·
Cc1ccc(CSc2ncnc3c2cnn3Cc2ccccc2)cc1,4,0,-1,-10,6.7*,33
O=C(CC1CCCCC1)Nc1nc2ccccc2s1,-130,-4,-166,-106,-2,-182
COc1ccc(-c2nnc(OC)c3ccccc23)cc1,17,2,29,7,-2,9
Cc1cccc(N2C(=O)c3cccc4c(N5CCCCC5)c([N+](=O)[O-])cc(c34)C2=O)c1C,62*,0,18,-11,-4,-98
CCN(C(=O)C(C)Cl)c1ccccc1 (stereo unspecified),19,-1,-2,7,-3,-8
COC(=O)c1cccnc1NC(=S)NNC(=O)c1ccccc1,-34,-6,10,8,11*,-5
CC(O)c1nc2ccc(C(=O)O)cc2[nH]1 (stereo unspecified),1,1,30,6,8.7*,8
O=C(N/N=C/c1cccnc1)c1ccc(NC(=O)C(c2ccccc2)c2ccccc2)cc1,111*,-5,7,-15,-2,19
CC(Sc1nnc(-c2ccccc2)c(-c2ccccc2)n1)C(=O)NCC1CCCO1 (stereo unspecified),·,·,12,9,·,6
Cc1ccc2oc(=O)c3cc(C(=O)NCCCN4CCCC(C)C4)sc3c2c1 (stereo unspecified),-19,11*,47,-3,-3,-14
CCOC(=O)/C(=C\C=C1/Sc2cc(OCC)c(OCC)cc2N1CC)C(C)=O,17,3,·,·,4.8*,·
COc1ccc(CC(=O)Nc2ccccc2N2CCCC2)cc1,15,0,9,-12,-1,-8
Fc1ccc(NC(=S)NC2CCN(Cc3ccccc3)CC2)cc1,·,-2,-1,17,-3,15
